Test results taken from ChEMBL document CHEMBL3085741, “Structure-activity relationships and molecular modeling of sphingosine kinase inhibitors” (J Med Chem, 2013).
pIC50: −log10 of the molar value. Active and inactive are the calls of the source. No cut-off for these calls is given here.

Legend:
[1] = molecular target: T1, Sphingosine kinase 1 (Homo sapiens, UniProt Q9NYA1); test: Inhibition of recombinant sphingosine kinase 1 (unknown origin) expressed in HEK293 cells using sphingosine as substrate at 50 uM after 30 mins relative to control in presence of [gamma32P]-ATP
Summary of the method: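 Single-point inhibitor test at 50 μM with 250 μM ATP. […] Activity is reported as % of control, where control (100%) is activity with sphingosine alone. n = 3, mean ± SD.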

[2] = molecular target: T1, Sphingosine kinase 1; test: Inhibition of recombinant sphingosine kinase 1 (unknown origin) expressed in HEK293 cells using sphingosine as substrate at 100 uM after 30 mins relative to control in presence of [gamma32P]-ATP
[3] = molecular target: T2, Sphingosine kinase 2 (Homo sapiens) (UniProt Q9NRA0); test: Activity at sphingosine kinase 2 (unknown origin) at 50 uM after 30 mins in presence of [gamma32P]-ATP
T2 sequence (whole entry): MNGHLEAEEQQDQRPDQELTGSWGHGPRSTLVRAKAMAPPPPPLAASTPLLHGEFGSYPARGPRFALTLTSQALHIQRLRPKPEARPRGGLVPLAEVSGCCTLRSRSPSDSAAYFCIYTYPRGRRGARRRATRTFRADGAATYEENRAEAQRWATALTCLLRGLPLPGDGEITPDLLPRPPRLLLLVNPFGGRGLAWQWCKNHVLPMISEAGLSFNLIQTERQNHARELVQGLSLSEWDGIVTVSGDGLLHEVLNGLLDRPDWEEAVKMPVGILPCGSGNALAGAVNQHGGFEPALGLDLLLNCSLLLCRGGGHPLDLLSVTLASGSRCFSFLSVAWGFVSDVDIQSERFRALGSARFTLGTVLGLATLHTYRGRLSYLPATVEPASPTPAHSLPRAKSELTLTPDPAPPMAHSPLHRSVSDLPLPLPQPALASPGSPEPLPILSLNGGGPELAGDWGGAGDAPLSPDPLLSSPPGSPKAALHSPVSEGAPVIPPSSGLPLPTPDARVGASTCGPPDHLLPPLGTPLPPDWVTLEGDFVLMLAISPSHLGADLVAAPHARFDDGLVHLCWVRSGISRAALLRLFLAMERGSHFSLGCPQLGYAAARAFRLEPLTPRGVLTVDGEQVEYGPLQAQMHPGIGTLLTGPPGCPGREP

[4] = molecular target: T2, Sphingosine kinase 2 (Homo sapiens); test: Inhibition of sphingosine kinase 2 (unknown origin) using sphingosine as substrate at 50 uM after 30 mins relative to control in presence of [gamma32P]-ATP
[5] = molecular target: T3, Sphingosine kinase 2 (Homo sapiens, UniProt Q9NRA0); test: (§1) Inhibition of sphingosine kinase 2 (unknown origin) using sphingosine as substrate after 30 mins in presence of [gamma32P]-ATP
T3 sequence (Q9NRA0 whole entry): T2 sequence (whole entry)
Summary of the method: (§2)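 Results are given as % of the sphingosine-only control, and IC50 was derived from the curve. n = 3, ± SD.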

[6] = molecular target: T2, Sphingosine kinase 2 (Homo sapiens); test: as §1; summary of the method: as §2
[7] = molecular target: T1, Sphingosine kinase 1; test: Inhibition of recombinant sphingosine kinase 1 (unknown origin) expressed in HEK293 cells using sphingosine as substrate after 30 mins in presence of [gamma32P]-ATP
[8] = 100 uM, in the assay text read “at 100 uM” for “at 50 uM”

T1 sequence (Q9NYA1 whole entry): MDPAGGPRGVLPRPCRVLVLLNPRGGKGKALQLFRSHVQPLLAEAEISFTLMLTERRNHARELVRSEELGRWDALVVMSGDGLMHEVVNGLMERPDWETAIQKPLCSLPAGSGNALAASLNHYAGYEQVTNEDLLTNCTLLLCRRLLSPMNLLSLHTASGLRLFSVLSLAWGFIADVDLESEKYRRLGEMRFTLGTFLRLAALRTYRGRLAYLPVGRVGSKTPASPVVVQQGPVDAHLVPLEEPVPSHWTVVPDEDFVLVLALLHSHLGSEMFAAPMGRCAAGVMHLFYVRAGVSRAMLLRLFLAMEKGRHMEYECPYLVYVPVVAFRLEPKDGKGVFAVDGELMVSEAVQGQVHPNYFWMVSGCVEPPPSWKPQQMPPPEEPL

| SMILES | inhibition [1] | other results |
| --- | --- | --- |
| CCCCCCCCc1ccc(CCN2CCC(OC)CC2)cc1 | inactive | – |
| CCCCCCCCc1ccc(C(=O)Nc2ccc(CCO)cc2)cc1 | inactive | – |
| CCCCCCCCCCCCc1ccc(C(=O)N2CCC(O)CC2)cc1 | inactive | – |
| CCCCCCCCc1cn(-c2ccc(CCN3CCCCC3)cc2)nn1 | inactive | – |
| Cc1ccc(CCN2CCC(O)CC2)cc1 | inactive | – |
| CCCCCCCCc1ccc(C(=O)N2CCC(O)CC2)cc1 | inactive | – |
| CCCCCCCCc1ccc(CCN2CC[C@@H](O)C2)cc1 | Active | – |
| CCCCCCCCc1ccc(CCN2CCC(N=[N+]=[N-])CC2)cc1 | inactive | – |
| CCCCCCCCc1ccc(CCN2CCC[C@H]2CO)cc1 | – | inhibition [2]: 72.2%; Activity [3]: Active; inhibition [4, 8]: 45.7% |
| CCCCCCCCc1ccc(C(=O)NCc2ccncc2)cc1 | inactive | – |
| CCCCCCCCc1cn(-c2ccc(CCN3CCC(O)CC3)cc2)nn1 | Active | – |
| CCCCc1cn(-c2ccc(CCN3CCCCC3)cc2)nn1 | inactive | – |
| CCCCCCCCc1ccc(CCc2cccnc2)cc1 | inactive | – |
| CCCCCCCCc1ccc(C(=O)Nc2ccc(O)cc2)cc1 | inactive | – |
| CCCCCCCCCCCCc1ccc(CCN2CCC[C@@H]2CO)cc1 | – | pIC50 [5]: 5.30; inhibition [6]: Dose-dependent effect; pIC50 [7]: 5.28; inhibition [7]: Dose-dependent effect |
| CCCCCCCCc1ccc(CCc2ccc[n+](C)c2)cc1 | inactive | inhibition ([4]; 50 uM): inactive |
| CCCCCCCCc1cn(-c2ccc(CC[N+]3(C)CCCCC3)cc2)nn1 | inactive | inhibition ([4]; 50 uM): inactive |
| CCCCc1cn(-c2ccc(CC[N+]3(C)CCCCC3)cc2)nn1 | inactive | inhibition ([4]; 50 uM): inactive |
| CCCCCCCCc1ccc(CCCCN2CCC(O)CC2)cc1 | Active | – |
| CCCCCCCCc1ccc(C[n+]2ccc(N3CCC(C)CC3)cc2)cc1 | inactive | inhibition ([4]; 50 uM): Active |
| CCCCc1cn(-c2ccc(CCN3CCC(O)CC3)cc2)nn1 | inactive | – |

| SMILES | inhibition [1] | other results |
| --- | --- | --- |
| Cc1ccc(CCN2CCC[C@@H]2CO)cc1 | inactive | – |
| CCCCCCCCCCCCc1ccc(CCN2CCC(N)CC2)cc1 | inactive | – |
| CCCCCc1cn(-c2ccc(CCN3CCCCC3)cc2)nn1 | inactive | – |
| CCCCCCCCCCCCc1ccc(CCN2CCC[C@H]2CO)cc1 | – | inhibition [2]: 49.9%; Activity [3]: Active; inhibition [4, 8]: 49.7% |
| CCCCCc1cn(-c2ccc(CCN3CCC(O)CC3)cc2)nn1 | inactive | – |
| CCCCCCCCc1ccc(CCCN2CCC(O)CC2)cc1 | Active | – |
| CCCCCCCCc1ccc(CN2CCC(O)CC2)cc1 | Active | – |
| CCCCCCCCCCCCc1ccc(C(=O)N2CCC[C@@H]2CO)cc1 | inactive | – |
| CCCCCCCCc1ccc(CCN2CCC(N)CC2)cc1 | – | pIC50 [7]: 4.77; inhibition [7]: Dose-dependent effect |
| Cc1ccc(CCN2CCC(N=[N+]=[N-])CC2)cc1 | inactive | – |
| CCCCCCCCc1ccc(CCN2CC[C@H](O)C2)cc1 | Active | – |
| CCCCCc1cn(-c2ccc(CC[N+]3(C)CCCCC3)cc2)nn1 | inactive | inhibition ([4]; 50 uM): inactive |
| CCCCCCCCc1ccc(CCN2CCC(F)CC2)cc1 | inactive | – |
| CCCCCCCCc1cn(-c2ccc(O)cc2)nn1 | inactive | – |
| CCCCCCCCCCCCc1ccc(C(=O)N2CCC[C@H]2CO)cc1 | inactive | – |
| Cc1ccc(CCN2CCC(N)CC2)cc1 | inactive | – |
| CCCCCCCCc1ccc(-n2cc(-c3cccnc3)nn2)cc1 | inactive | – |
| CCCCCCCCc1cn(-c2ccc(CCO)cc2)nn1 | inactive | – |
| CCCCCCCCc1ccc(CCN2CCC(=O)CC2)cc1 | – | inhibition ([4]; 50 uM): Active |
| CCCCCCCCc1ccc(CCN2CCC[C@@H]2CO)cc1 | – | pIC50 [5]: 5.28; inhibition [6]: Dose-dependent effect; pIC50 [7]: 5.66; inhibition [7]: Dose-dependent effect |
